# Calls of active or inactive are those of the source. No cut-off for these calls is given here.
# What was measured:
# Staphylococcus aureus [1] = assay: Bactericidal activity against vancomycin-resistant Staphylococcus aureus 12 incubated for 18 to 20 hrs followed by replating on tryptic soy agar plate and further incubated for 18 to 24 hrs by CLSI-based broth microdilution assay; format: functional
# Procedure, shortened: (§1)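 MBC: after the broth microdilution MIC (CAMHB, ~5 × 10^5 CFU/mL, 37 °C, 18-20 h), 4 µL from wells without growth plated onto tryptic soy agar. Plates incubated 37 °C for 18-20 h. MBC is the lowest concentration giving 99.9% reduction in growth.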
# Streptococcus pneumoniae [2] = assay: Bactericidal activity against cephalosporin-resistant Streptococcus pneumoniae ATCC 51916 incubated for 18 to 20 hrs followed by replating on tryptic soy agar plate and further incubated for 18 to 24 hrs by CLSI-based broth microdilution assay; format: functional; procedure, shortened: as §1
# Enterococcus faecalis [3] = assay: Bactericidal activity against vancomycin-resistant Enterococcus faecalis ATCC 51299 incubated for 18 to 20 hrs followed by replating on tryptic soy agar plate and further incubated for 18 to 24 hrs by CLSI-based broth microdilution assay; format: functional; procedure, shortened: as §1
# Staphylococcus aureus [4] = assay: Bactericidal activity against methicilline-resistant Staphylococcus aureus NRS-119 incubated for 18 to 20 hrs followed by replating on tryptic soy agar plate and further incubated for 18 to 24 hrs by CLSI-based broth microdilution assay; format: functional; procedure, shortened: as §1
# Streptococcus pneumoniae [5] = assay: Antibacterial activity against methicillin-resistant Streptococcus pneumoniae ATCC 700677 after 18 to 20 hrs by CLSI-based broth microdilution assay; format: functional
# Procedure, shortened: (§2)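 Broth microdilution per CLSI. Strains grown aerobically overnight on tryptone soy agar at 37 °C, adjusted to 0.5 McFarland, then diluted in cation-adjusted Mueller-Hinton broth to about 5 × 10^5 CFU/mL. Compounds (10 mg/mL DMSO stocks) serially diluted. Incubated aerobically at 37 °C for 18-20 h. MIC is the lowest concentration with no visible growth.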
# Streptococcus pneumoniae [6] = assay: Bactericidal activity against methicillin-resistant Streptococcus pneumoniae ATCC 700677 incubated for 18 to 20 hrs followed by replating on tryptic soy agar plate and further incubated for 18 to 24 hrs by CLSI-based broth microdilution assay; format: functional; procedure, shortened: as §1
# Staphylococcus aureus [7] = assay: Bactericidal activity against methicilline-sensitive Staphylococcus aureus NRS-107 incubated for 18 to 20 hrs followed by replating on tryptic soy agar plate and further incubated for 18 to 24 hrs by CLSI-based broth microdilution assay; format: functional; procedure, shortened: as §1
# Staphylococcus aureus [8] = assay: Bactericidal activity against Staphylococcus aureus ATCC BAA42 incubated for 18 to 20 hrs followed by replating on tryptic soy agar plate and further incubated for 18 to 24 hrs by CLSI-based broth microdilution assay; format: functional; procedure, shortened: as §1
# Enterococcus faecium [9] = assay: Bactericidal activity against vancomycin-resistant Enterococcus faecium ATCC 700221 incubated for 18 to 20 hrs followed by replating on tryptic soy agar plate and further incubated for 18 to 24 hrs by CLSI-based broth microdilution assay; format: functional; procedure, shortened: as §1
# Staphylococcus aureus [10] = assay: Bactericidal activity against methicilline-resistant Staphylococcus aureus NRS384 USA300 incubated for 18 to 20 hrs followed by replating on tryptic soy agar plate and further incubated for 18 to 24 hrs by CLSI-based broth microdilution assay; format: functional; procedure, shortened: as §1
# Enterococcus faecalis [11] = assay: Antibacterial activity against vancomycin-resistant Enterococcus faecalis ATCC 51299 after 18 to 20 hrs by CLSI-based broth microdilution assay; format: functional; procedure, shortened: as §2
# Staphylococcus aureus [12] = assay: Bactericidal activity against methicilline-resistant Staphylococcus aureus NRS386 USA700 incubated for 18 to 20 hrs followed by replating on tryptic soy agar plate and further incubated for 18 to 24 hrs by CLSI-based broth microdilution assay; format: functional; procedure, shortened: as §1
# Listeria monocytogenes = assay: Antibacterial activity against Listeria monocytogenes ATCC 19111 after 18 to 20 hrs by CLSI-based broth microdilution assay; format: functional
# Staphylococcus aureus [13] = assay: Antibacterial activity against vancomycin-resistant Staphylococcus aureus 10 after 18 to 20 hrs by CLSI-based broth microdilution assay; format: functional; procedure, shortened: as §2
# Staphylococcus aureus [14] = assay: Bactericidal activity against methicilline-resistant Staphylococcus aureus NRS385 USA500 incubated for 18 to 20 hrs followed by replating on tryptic soy agar plate and further incubated for 18 to 24 hrs by CLSI-based broth microdilution assay; format: functional; procedure, shortened: as §1
# Staphylococcus aureus [15] = assay: Antibacterial activity against Staphylococcus aureus ATCC BAA42 after 18 to 20 hrs by CLSI-based broth microdilution assay; format: functional; procedure, shortened: as §2
# Staphylococcus aureus [16] = assay: Antibacterial activity against intracellular methicillin resistant Staphylococcus aureus USA400 infected in mouse J774 cells assessed as intracellular bacterial cells at 2 times MIC concentration incubated for 24 hrs followed by re-plating on TSA plate for 18 to 22 hrs by serial dilution method; format: functional, organism-based
# Procedure, shortened: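 J774 murine macrophages in DMEM + 10% FBS, 37 °C, 5% CO2, infected with MRSA USA400 at MOI ~10:1 for 1 h. Washed with gentamicin 100 µg/mL to kill extracellular bacteria. […] Cells lysed with 0.1% Triton-X, serially diluted in PBS, plated on TSA for 18-22 h, CFU counted. One-way ANOVA with Dunnett's test.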
# Staphylococcus aureus [17] = assay: Bactericidal activity against methicilline-resistant Staphylococcus aureus NRS123 USA400 incubated for 18 to 20 hrs followed by replating on tryptic soy agar plate and further incubated for 18 to 24 hrs by CLSI-based broth microdilution assay; format: functional; procedure, shortened: as §1
# Staphylococcus aureus [18] = assay: Antibiofilm activity against methicillin resistant Staphylococcus aureus NRS384 USA300 assessed as disruption of matured biofilm formation at 4 x MIC incubated for 24 hrs by crystal violet staining based spectrophotometric analysis; format: functional, organism-based
# Procedure, shortened: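 MRSA USA300 overnight culture diluted 1:100 in tryptic soy broth + 1% glucose. Biofilm formed for 24 h at 37 °C. Planktonic cells removed, then compounds added at 256 to 2 µg/mL in TSB for 24 h at 37 °C. Wells washed with PBS, stained with 0.1% crystal violet for 30 min, destained with ethanol, read at OD595. Percent eradication relative to DMSO; unpaired t test.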
# Staphylococcus aureus [19] = assay: Bactericidal activity against methicillin-resistant Staphylococcus aureus USA400 assessed as reduction in bacterial burden at 5 times MIC after 24 hrs by time kill assay; format: functional, organism-based
# Enterococcus faecium [20] = assay: Antibacterial activity against vancomycin-resistant Enterococcus faecium ATCC 700221 after 18 to 20 hrs by CLSI-based broth microdilution assay; format: functional; procedure, shortened: as §2
# Staphylococcus aureus [21] = assay: Antibacterial activity against vancomycin-resistant Staphylococcus aureus 12 after 18 to 20 hrs by CLSI-based broth microdilution assay; format: functional; procedure, shortened: as §2
# Streptococcus pneumoniae [22] = assay: Antibacterial activity against cephalosporin-resistant Streptococcus pneumoniae ATCC 51916 after 18 to 20 hrs by CLSI-based broth microdilution assay; format: functional; procedure, shortened: as §2
# Staphylococcus aureus [23] = assay: Bactericidal activity against vancomycin-resistant Staphylococcus aureus 10 incubated for 18 to 20 hrs followed by replating on tryptic soy agar plate and further incubated for 18 to 24 hrs by CLSI-based broth microdilution assay; format: functional; procedure, shortened: as §1
# Staphylococcus aureus [24] = assay: Bactericidal activity against methicilline-sensitive Staphylococcus aureus ATCC 6538 incubated for 18 to 20 hrs followed by replating on tryptic soy agar plate and further incubated for 18 to 24 hrs by CLSI-based broth microdilution assay; format: functional; procedure, shortened: as §1
smiles,measurement,setting,value
CN[C@H](CC(C)C)C(=O)N[C@H]1C(=O)N[C@@H](CC(N)=O)C(=O)N[C@H]2C(=O)N[C@H]3C(=O)N[C@H](C(=O)N[C@H](C(=O)O)c4cc(O)cc(O)c4-c4cc3ccc4O)[C@H](O)c3ccc(c(Cl)c3)Oc3cc2cc(c3O[C@@H]2O[C@H](CO)[C@@H](O)[C@H](O)[C@H]2O[C@H]2C[C@](C)(N)[C@H](O)[C@H](C)O2)Oc2ccc(cc2Cl)[C@H]1O [VANCOMYCIN],MBC,Staphylococcus aureus [1],> 64 µg/mL
same,MBC,Streptococcus pneumoniae [2],1 µg/mL
same,MBC,Enterococcus faecalis [3],64 µg/mL
same,MBC,Staphylococcus aureus [4],1 µg/mL
same,MIC,Streptococcus pneumoniae [5],1 µg/mL
same,MBC,Streptococcus pneumoniae [6],1 µg/mL
same,MBC,Staphylococcus aureus [7],1 µg/mL
same,MBC,Staphylococcus aureus [8],≤ 0.5 µg/mL
same,MBC,Enterococcus faecium [9],> 64 µg/mL
same,MBC,Staphylococcus aureus [10],1 µg/mL
same,MIC,Enterococcus faecalis [11],32 µg/mL
same,MBC,Staphylococcus aureus [12],1 µg/mL
same,MIC,Listeria monocytogenes,0.5 µg/mL
same,MIC,Staphylococcus aureus [13],> 64 µg/mL
same,MBC,Staphylococcus aureus [14],1 µg/mL
same,MIC,Staphylococcus aureus [15],≤ 0.5 µg/mL
same,inhibition,Staphylococcus aureus [16],inactive
same,MBC,Staphylococcus aureus [17],1 µg/mL
same,inhibition,Staphylococcus aureus [18],inactive
same,inhibition,Staphylococcus aureus [19],Active
same,MIC,Enterococcus faecium [20],> 64 µg/mL
same,MIC,Staphylococcus aureus [21],> 64 µg/mL
same,MIC,Streptococcus pneumoniae [22],0.5 µg/mL
same,MBC,Staphylococcus aureus [23],> 64 µg/mL
same,MBC,Staphylococcus aureus [24],1 µg/mL

# Reference: ChEMBL document CHEMBL4406834, “Phenylthiazoles with nitrogenous side chain: An approach to overcome molecular obesity” (Eur J Med Chem, 2019)
